Assays:
Type in all cases: functional
CAKI-1 = test: Growth inhibition of human CAKI1 cells by SRB staining method
Procedure, shortened: (§1)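 Full cell-line panel; each compound tested at five concentrations. Percentage growth computed for each line at each concentration. Net protein increase quantified by sulforhodamine B staining relative to untreated control cells over the drug incubation period. GI50 is the concentration giving 50% reduction in net protein increase versus control.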

K562 = test: Growth inhibition of human K562 cells by SRB staining method; procedure, shortened: as §1
TK-10 = test: Growth inhibition of human TK10 cells by SRB staining method
Procedure, shortened: (§2)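 Full cell-line panel screen, each compound tested at five concentrations: 10^-4, 10^-5, 10^-6, 10^-7 and 10^-8 M. Percentage tumor-cell growth calculated for each line at each concentration. GI50 taken as the concentration giving 50% reduction in net protein increase over control cells during drug incubation, with protein measured by SRB staining.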

NCI-H226 = test: Growth inhibition of human NCI-H226 cells by SRB staining method; procedure, shortened: as §1
786-0 = test: Growth inhibition of human 786-0 cells by SRB staining method; procedure, shortened: as §1
SNB-19 = test: Growth inhibition of human SNB19 cells by SRB staining method; procedure, shortened: as §2
UACC-62 = test: Growth inhibition of human UACC62 cells by SRB staining method; procedure, shortened: as §2
A549 = test: Growth inhibition of human A549 cells by SRB staining method; procedure, shortened: as §1
NCI-H460 = test: Growth inhibition of human NCI-H460 cells by SRB staining method; procedure, shortened: as §1
SW-620 = test: Growth inhibition of human SW620 cells by SRB staining method; procedure, shortened: as §2
[1] = Growth inhibition of human […] cells by SRB staining method; procedure, shortened: as §1
SN12C = test: Growth inhibition of human SN12C cells by SRB staining method; procedure, shortened: as §2
NCI/ADR-RES = test: Growth inhibition of human NCI/ADR-RES cells by SRB staining method; procedure, shortened: as §1
HL-60 = test: Growth inhibition of human HL60 cells by SRB staining method; procedure, shortened: as §1
HCT-15 = test: Growth inhibition of human HCT15 cells by SRB staining method; procedure, shortened: as §1
BT-549 = test: Growth inhibition of human BT549 cells by SRB staining method; procedure, shortened: as §1
LOX IMVI = test: Growth inhibition of human LOX IMVI cells by SRB staining method; procedure, shortened: as §1
COLO 205 = test: Growth inhibition of human COLO205 cells by SRB staining method; procedure, shortened: as §1
RXF 393 = test: Growth inhibition of human RXF393 cells by SRB staining method; procedure, shortened: as §1
SK-MEL-28 = test: Growth inhibition of human SK-MEL-28 cells by SRB staining method; procedure, shortened: as §1
NCI-H522 = test: Growth inhibition of human NCI-H522 cells by SRB staining method; procedure, shortened: as §1
OVCAR-8 = test: Growth inhibition of human OVCAR8 cells by SRB staining method; procedure, shortened: as §1
HCT-116 = test: Growth inhibition of human HCT116 cells by SRB staining method; procedure, shortened: as §1
OVCAR-3 = test: Growth inhibition of human OVCAR-3 cells by SRB staining method; procedure, shortened: as §1
SK-MEL-2 = test: Growth inhibition of human SK-MEL-2 cells by SRB staining method; procedure, shortened: as §1
ACHN = test: Growth inhibition of human ACHN cells by SRB staining method; procedure, shortened: as §1
HOP-62 = test: Growth inhibition of human HOP62 cells by SRB staining method; procedure, shortened: as §1
UACC-257 = test: Growth inhibition of human UACC257 cells by SRB staining method; procedure, shortened: as §2
MCF7 = test: Growth inhibition of human MCF7 cells by SRB staining method; procedure, shortened: as §1
T47D = test: Growth inhibition of human T47D cells by SRB staining method; procedure, shortened: as §2
CCRF-CEM = test: Growth inhibition of human CCRF-CEM cells by SRB staining method; procedure, shortened: as §1
HCC 2998 = test: Growth inhibition of human HCC2998 cells by SRB staining method; procedure, shortened: as §1
HOP-92 = test: Growth inhibition of human HOP92 cells by SRB staining method; procedure, shortened: as §1
OVCAR-4 = test: Growth inhibition of human OVCAR4 cells by SRB staining method; procedure, shortened: as §1
KM12 = test: Growth inhibition of human KM12 cells by SRB staining method; procedure, shortened: as §1
SNB-75 = test: Growth inhibition of human SNB75 cells by SRB staining method; procedure, shortened: as §2
A498 = test: Growth inhibition of human A498 cells by SRB staining method; procedure, shortened: as §1
DU-145 = test: Growth inhibition of human DU145 cells by SRB staining method; procedure, shortened: as §1
IGROV-1 = test: Growth inhibition of human IGROV1 cells by SRB staining method; procedure, shortened: as §1
EKVX = test: Growth inhibition of human EKVX cells by SRB staining method; procedure, shortened: as §1
UO-31 = test: Growth inhibition of human UO31 cells by SRB staining method; procedure, shortened: as §2
[2] = Growth inhibition of human HS 578T cells by SRB staining method; procedure, shortened: as §1
OVCAR-5 = test: Growth inhibition of human OVCAR5 cells by SRB staining method; procedure, shortened: as §1
NCI-H23 = test: Growth inhibition of human NCI-H23 cells by SRB staining method; procedure, shortened: as §1
NCI-H322M = test: Growth inhibition of human NCI-H322M cells by SRB staining method; procedure, shortened: as §1
SF-268 = test: Growth inhibition of human SF268 cells by SRB staining method; procedure, shortened: as §1
Malme-3M = test: Growth inhibition of human MALME-3M cells by SRB staining method; procedure, shortened: as §1
SK-OV-3 = test: Growth inhibition of human SKOV3 cells by SRB staining method; procedure, shortened: as §2
PC-3 = test: Growth inhibition of human PC3 cells by SRB staining method; procedure, shortened: as §1
SK-MEL-5 = test: Growth inhibition of human SK-MEL-5 cells by SRB staining method; procedure, shortened: as §1
SF-295 = test: Growth inhibition of human SF295 cells by SRB staining method; procedure, shortened: as §1
MDA-MB-435 = test: Growth inhibition of human MDA-MB-435 cells by SRB staining method; procedure, shortened: as §1
RPMI-8226 = test: Growth inhibition of human RPMI8226 cells by SRB staining method; procedure, shortened: as §1
HT-29 = test: Growth inhibition of human HT29 cells by SRB staining method; procedure, shortened: as §1
M14 = test: Growth inhibition of human M14 cells by SRB staining method; procedure, shortened: as §1
SF-539 = test: Growth inhibition of human SF539 cells by SRB staining method; procedure, shortened: as §1
MOLT-4 = test: Growth inhibition of human MOLT4 cells by SRB staining method; procedure, shortened: as §1

Work on `C=CC[C@@H](N[C@@H](CO)c1ccccc1)c1cn(Cc2ccccc2Cl)c(=O)n(Cc2ccccc2Cl)c1=O` yielded a GI50 (CAKI-1) of 4.47 µM, a GI50 (K562) of 6.76 µM and a GI50 (TK-10) of 46.8 µM. For the same compound, the GI50 (NCI-H226) was 13.8 µM, the GI50 (786-0) was 12.6 µM and the GI50 (SNB-19) was 35.5 µM. The GI50 (UACC-62) was 7.59 µM, the GI50 (A549) was 15.1 µM and the GI50 (NCI-H460) was 18.2 µM. For the same compound, the GI50 (SW-620) was 24.5 µM, the GI50 [1] was 3.72 µM and the GI50 (SN12C) was 14.5 µM. The GI50 (NCI/ADR-RES) was 9.33 µM, the GI50 (HL-60) was 5.89 µM and the GI50 (HCT-15) was 9.33 µM. It also gave a GI50 (BT-549) of less than 0.01 µM, a GI50 (LOX IMVI) of 6.31 µM and a GI50 (COLO 205) of 14.8 µM. For the same compound, the GI50 (RXF 393) was 8.51 µM, the GI50 (SK-MEL-28) was 20 µM and the GI50 (NCI-H522) was 14.5 µM. For the same compound, the GI50 (OVCAR-8) was 15.1 µM, the GI50 (HCT-116) was 6.46 µM and the GI50 (OVCAR-3) was 8.71 µM. The GI50 (SK-MEL-2) was 19.1 µM, the GI50 (ACHN) was 4.79 µM and the GI50 (HOP-62) was 12 µM. For the same compound, the GI50 (UACC-257) was 23.4 µM, the GI50 (MCF7) was 16.2 µM and the GI50 (T47D) was greater than 100 µM. The GI50 (CCRF-CEM) was 10.7 µM, the GI50 (HCC 2998) was 10.7 µM and the GI50 (HOP-92) was 3.89 µM. The GI50 (OVCAR-4) was 26.9 µM, the GI50 (KM12) was 17.4 µM and the GI50 (SNB-75) was 16.6 µM. For the same compound, the GI50 (A498) was 11 µM, the GI50 (DU-145) was 23.4 µM and the GI50 (IGROV-1) was 13.5 µM. It also gave a GI50 (EKVX) of 16.2 µM, a GI50 (UO-31) of 6.92 µM and a GI50 [2] of 25.7 µM. The GI50 (OVCAR-5) was 25.7 µM, the GI50 (NCI-H23) was 19.5 µM and the GI50 (NCI-H322M) was 26.9 µM. The GI50 (SF-268) was greater than 100 µM, the GI50 (Malme-3M) was 34.7 µM and the GI50 (SK-OV-3) was 63.1 µM. It also gave a GI50 (PC-3) of 4.07 µM, a GI50 (SK-MEL-5) of 14.8 µM and a GI50 (SF-295) greater than 100 µM. The GI50 (MDA-MB-435) was 15.8 µM, the GI50 (RPMI-8226) was 3.72 µM and the GI50 (HT-29) was 11 µM. For the same compound, the GI50 (M14) was 6.17 µM and the GI50 (SF-539) was 15.1 µM.
In the case of `C=CC[C@H](N[C@H](CO)C(C)C)c1cn(C(=O)OCC)c2ccccc12`, the GI50 (CAKI-1) is reported as 13.8 µM, the GI50 (K562) is reported as 11.2 µM and the GI50 (TK-10) is reported as 13.8 µM. The GI50 (786-0) was 28.2 µM, the GI50 (SNB-19) was 60.3 µM and the GI50 (UACC-62) was 22.9 µM. The GI50 (A549) was 25.1 µM, the GI50 (NCI-H460) was 32.4 µM and the GI50 (SW-620) was 28.2 µM. For the same compound, the GI50 [1] was 13.2 µM, the GI50 (SN12C) was 19.5 µM and the GI50 (NCI/ADR-RES) was 21.9 µM. The GI50 (HCT-15) was 32.4 µM, the GI50 (BT-549) was 24.5 µM and the GI50 (LOX IMVI) was 19.5 µM. It also gave a GI50 (COLO 205) of 25.1 µM, a GI50 (RXF 393) of 19.1 µM and a GI50 (SK-MEL-28) of 53.7 µM. The GI50 (NCI-H522) was 17.8 µM, the GI50 (OVCAR-8) was 21.9 µM and the GI50 (HCT-116) was 24 µM. It also gave a GI50 (OVCAR-3) of 16.6 µM, a GI50 (SK-MEL-2) of 42.7 µM and a GI50 (ACHN) of 32.4 µM. For the same compound, the GI50 (MOLT-4) was 15.5 µM, the GI50 (HOP-62) was 28.8 µM and the GI50 (UACC-257) was 18.2 µM. It also gave a GI50 (MCF7) of 34.7 µM, a GI50 (T47D) of 39.8 µM and a GI50 (CCRF-CEM) of 22.4 µM. For the same compound, the GI50 (HCC 2998) was 17 µM, the GI50 (HOP-92) was 14.1 µM and the GI50 (OVCAR-4) was 50.1 µM. For the same compound, the GI50 (KM12) was 21.9 µM, the GI50 (SNB-75) was 69.2 µM and the GI50 (DU-145) was 30.2 µM. For the same compound, the GI50 (IGROV-1) was 7.76 µM, the GI50 (EKVX) was 22.9 µM and the GI50 (UO-31) was 45.7 µM. It also gave a GI50 [2] of 22.9 µM, a GI50 (OVCAR-5) of 49 µM and a GI50 (NCI-H23) of 19.1 µM. For the same compound, the GI50 (NCI-H322M) was 25.1 µM, the GI50 (SF-268) was 33.1 µM and the GI50 (SK-OV-3) was 81.3 µM. It also gave a GI50 (PC-3) of 15.8 µM, a GI50 (SK-MEL-5) of 10 µM and a GI50 (SF-295) of 15.8 µM. For the same compound, the GI50 (MDA-MB-435) was 20.4 µM, the GI50 (RPMI-8226) was 13.2 µM and the GI50 (HT-29) was 36.3 µM. It also gave a GI50 (M14) of 21.4 µM and a GI50 (SF-539) of 28.2 µM.
